Publication PMC3186881 (Chemico-biological interactions, 2011)
Peptide text beside a SMILES is read from it. * marks the point of attachment. Cbz = O=C(OCc1ccccc1)*; CH2F = FC*

Tests used:
Jurkat cells [1] = test: DNA fragmentation; format: cell-based; conditions: 24 h
Jurkat cells [2] = test: Cell viability by trypan blue exclusion; format: cell-based; conditions: for cell viability (trypan blue exclusion): 100 nM
Jurkat cells [3] = test: Intracellular hydrogen peroxide levels; format: cell-based; conditions: 100 nM, time course
Procedure, shortened: (§1)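 Jurkat cells treated at 100 nM over a time course up to 16 h. Stained 30 min in the dark with dihydroethidine (superoxide, FL-3) or CM-H2DCF-DA (hydrogen peroxide, FL-1); flow cytometry, mean fluorescence reported. Compared with DMSO-treated cells by ANOVA and Bonferroni post-test.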

Jurkat cells [4] = test: Intracellular superoxide levels; format: cell-based; conditions: 100 nM; for increase of intracellular superoxide compared to diluent: 16 h; for ROS levels (superoxide and hydrogen peroxide): time course
Procedure, shortened: as §1

[5] = molecular target: chymotrypsin-like (CT-L) activity of the proteasome (Homo sapiens, UniProt P28074); test: Chymotrypsin-like proteasome activity in treated Jurkat cells; format: cell-based; conditions: for CT-L activity over time (recovery or sustained inhibition): 1 h to 16 h
[6] = test system: β5 protein (chymotryptic-like subunit of the proteasome); test: β5 subunit protein level by western blot; format: cell-based; conditions: Jurkat cells, 100 nM, 1, 6 and 12 h
caspase-8 = test: Caspase-8 activation by western blot; format: cell-based; conditions: Jurkat cells, 6 h
Procedure, shortened: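 Jurkat cells treated 6 h at 100 nM. Lysates from 5x10^6 cells; 50 μg protein run on SDS-PAGE, transferred to nitrocellulose, probed with caspase-8 antibody (1:500) detecting pro- and cleaved forms, then secondary (1:5000). Antibodies in 5% milk/TBS, 0.005% Tween; ECL detection. Densitometry given as cleaved:pro-caspase-8 ratio.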

[7] = molecular target: trypsin-like (T-L) activity of the proteasome (Homo sapiens, UniProt Q99436); test: Trypsin-like proteasome activity in treated Jurkat cells; format: cell-based
Procedure, shortened: (§2)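 Jurkat cells dosed 1 h or 12 h at equipotent concentrations chosen from 24 h DNA-fragmentation dose-response. Caspase-like activity read as z-LLE-amc hydrolysis; trypsin-like as […] hydrolysis. Fluorescence at ex 380/em 460 nm (RFU), normalized to DMSO-treated cells as 100%. Mean ± SD of three independent experiments; two-way ANOVA with Bonferroni post-test.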

Jurkat cells [8] = test: Cell size by forward scatter versus side scatter; format: cell-based; conditions: 100 nM, 24 h
Procedure, shortened: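 Jurkat cells treated 24 h, then analysed by flow cytometry. Cell size judged on forward- versus side-scatter plots, with a gate set on the DMSO control population to detect size shifts after treatment.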

[9] = molecular target: caspase-like (C-L) activity of the proteasome (Homo sapiens, UniProt P28072); test: Caspase-like proteasome activity in treated Jurkat cells; format: cell-based; conditions: for inhibition of C-L activity: Jurkat cells, equipotent concentrations (4.5 μM NPI-2078, 1 μM NPI-2104, 25 nM marizomib)
Procedure, shortened: as §2

Jurkat cells [10] = test: Nuclear morphology by Hoechst staining; format: cell-based; conditions: 100 nM, 24 h
Procedure, shortened: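 Jurkat cells exposed 24 h at 100 nM; 10,000 cells stained with 5 μM Hoechst 33342 for 20 min, cytocentrifuged onto slides and examined by fluorescence microscopy for nuclear shrinkage and fragmentation.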

proteasomal activities = conditions: leukemia cells; cited from earlier work
PARP = PARP cleavage by western blot; format: cell-based; conditions: Jurkat cells, 100 nM, 16 h
Procedure, shortened: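 Jurkat cells exposed to 100 nM for 16 h. Lysates from 5x10^6 cells; 50 μg protein by SDS-PAGE, nitrocellulose transfer, PARP antibody 1:2000, secondary 1:5000, diluted in 5% milk/TBS with 0.005% Tween; ECL detection. Cleaved PARP band quantified by densitometry, normalized to actin.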

[11] = equipotent concentrations (4.5 μM NPI-2078, 1 μM NPI-2104, 25 nM marizomib), 1 h
[12] = equipotent concentrations (4.5 μM NPI-2078, 1 μM NPI-2104, 25 nM marizomib), 12 h
[13] = equipotent concentrations (4.5 μM NPI-2078, 1 μM NPI-2104, 25 nM marizomib)

## CC(=O)N[C@@H](CS)C(=O)O [NAC, N-acetyl cysteine, reference compound]
Jurkat cells [1]; 24 mM NAC before 100 nM analogs
  effect of antioxidant pretreatment on DNA fragmentation induced by LG analogs: attenuated
Jurkat cells [2]; 24 mM
  toxicity as single agent: did not have toxic effects
Jurkat cells [2]; 24 mM NAC before 100 nM analogs, 24 h
  effect of antioxidant pretreatment on viability loss by LG analogs: offered protection

## CC12OC(=O)C1(C(O)C1C=CCCC1)NC(=O)C2CCBr (stereo not drawn) [NPI-2053]
Jurkat cells [3]
  hydrogen peroxide levels compared to diluent: steadily increased
Jurkat cells [4]
  increase of intracellular superoxide compared to diluent: over 7 fold

## CC12OC(=O)C1(C(O)C1CCCCC1)NC(=O)C2CCCl (stereo not drawn) [NPI-2056]
[5]; 100 nM
  CT-L activity over time (recovery or sustained inhibition): partial recovery
Jurkat cells [3]
  hydrogen peroxide levels compared to diluent: steadily increased
Jurkat cells [1]; 100 nM
  DNA fragmentation: less DNA fragmentation
Jurkat cells [2]; 24 h
  cell viability (trypan blue exclusion): more viable cells
Jurkat cells [4]
  increase of intracellular superoxide compared to diluent: over 7 fold

## CC12OC(=O)C1(C(O)C1C=CCCC1)NC(=O)C2CCI (stereo not drawn) [NPI-2070]
Jurkat cells [3]
  hydrogen peroxide levels compared to diluent: steadily increased
Jurkat cells [4]
  increase of intracellular superoxide compared to diluent: over 7 fold

## CC12OC(=O)C1(C(O)C1C=CCCC1)NC(=O)C2CCN=[N+]=[N-] (stereo not drawn) [NPI-2078]
[6]
  level of β5 protein: Neither inhibitor decreased levels of β5 protein
[5]; [11]
  CT-L activity, % of control: 10%
[5]; [12]
  inhibition of CT-L activity: 70%
caspase-8; [13]
  caspase-8 activation (cleavage of pro-caspase-8): caspase-8 activation occurred
[7]; [12]
  inhibition of T-L activity: ~5%
Jurkat cells [2]; 24 h
  cell viability (trypan blue exclusion): did not affect viability
Jurkat cells [8]
  change in cell size compared to control population: did not show a large change in cell size
[9]; 1 h
  inhibition of C-L activity: ≥ 95%
[9]; 12 h
  inhibition of C-L activity: > 65%
Jurkat cells [4]
  ROS levels (superoxide and hydrogen peroxide): weak

## CC12OC(=O)C1(C(O)C1C=CCCC1)NC(=O)C2CCSC#N (stereo not drawn) [NPI-2104]
[5]; 100 nM, 1 h
  inhibition of CT-L activity: about 90%
[5]; 100 nM
  CT-L activity over time (recovery or sustained inhibition): recovered
[5]; 100 nM, 12 h
  CT-L activity, % of control: 64.5%
[5]; equipotent concentration (1 μM NPI-2104), 12 h
  CT-L activity, % of control: 28.6%
[5]; [11]
  CT-L activity, % of control: 10%
[5]; [12]
  inhibition of CT-L activity: 70%
caspase-8; 100 nM
  caspase-8 activation (cleavage of pro-caspase-8): weakly activated
caspase-8; [13]
  caspase-8 activation (cleavage of pro-caspase-8): caspase-8 activation occurred
[7]; equipotent concentrations (1 μM NPI-2104, 25 nM marizomib), 1 h
  inhibition of T-L activity: 11%
[7]; [12]
  inhibition of T-L activity: > 30%
Jurkat cells [2]; 24 h
  cell viability (trypan blue exclusion): did not affect viability
[9]; 1 h
  inhibition of C-L activity: ≥ 95%
[9]; 12 h
  inhibition of C-L activity: > 65%
Jurkat cells [4]
  ROS levels (superoxide and hydrogen peroxide): weak

## Cc1ccc(S(=O)(=O)OCCC2C(=O)NC3(C(O)C4C=CCCC4)C(=O)OC23C)cc1 (stereo not drawn) [NPI-2151]
Jurkat cells [3]
  hydrogen peroxide levels compared to diluent: steadily increased
Jurkat cells [4]
  increase of intracellular superoxide compared to diluent: over 7 fold

## C[C@@]12OC(=O)[C@]1([C@@H](O)[C@@H]1C=CCCC1)NC(=O)[C@@H]2CCCl [marizomib, Marizomib, reference compound]
[6]
  level of β5 protein: Neither inhibitor decreased levels of β5 protein
Jurkat cells [10]
  nuclear morphology (Hoechst staining): shrinkage and fragmentation of the DNA
[5]; [12]
  inhibition of CT-L activity: sustained
Proteasomal activities
  profile of inhibition of proteasome activities: blocking the CT-L and C-L activities potently, while T-L activity is inhibited to a lesser extent
caspase-8; [13]
  caspase-8 activation (cleavage of pro-caspase-8): caspase-8 activation occurred
Jurkat cells [8]
  change in cell size compared to control population: altered cell size
PARP
  PARP cleavage: PARP cleavage occurred
[9]; 12 h
  inhibition of C-L activity: sustained
[9]; Jurkat, read-out: inhibition of C-L activity
  inhibition at 0.025 µM: 88%

## CC[C@H](C)[C@H](NC(=O)OCc1ccccc1)C(=O)N[C@@H](CCC(=O)OC)C(=O)N[C@H](C(=O)N[C@@H](CC(=O)OC)C(=O)CF)[C@@H](C)O [z-IETD-fmk] (Cbz-IE(OMe)TD(OMe)-CH2F)
Jurkat cells [1]; 25 μM z-IETD-fmk 30 min before 100 nM analogs
  effect of caspase-8 inhibitor pretreatment on analog-induced DNA fragmentation: prevented
